Screening data: PubChem, several laboratories
SENP1 inh: SENP1 (human) catalytic domain inhibition; Q9P0U3; recombinant SENP1 catalytic domain, CyPet-SUMO1-YPet FRET cleavage; inhibition, % at 10 µM; 0.21% of 360,000 active;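 active = inhibition at least 30% at 10 µM, raw YFP signal under a set limit, fluorescence ratio 0.5 to 1.5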
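System: Recombinant human SENP1 catalytic domain, His6-tagged | Incubation: Enzyme reaction for 50 min at room temperature, dark | Medium: Tris pH 8 with BME, BSA, NP40 and catalase | Also added: 25 nM SUMO1 FRET substrate | Compound: 10 µM single point, 0.5% DMSO | Measured by: FRET fluorescence in CFP and YFP emission channels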
SENP8 block-1: SENP8 protease inhibition; Q96LD8; purified SENP8, Z-RLRGG-aminoluciferin cleavage, luminescence; inhibition, % at 10 µM; 1.2% of 330,000 active; in the data active = inhibition above about 50%
Target sequence (Q96LD8 whole entry, looked up): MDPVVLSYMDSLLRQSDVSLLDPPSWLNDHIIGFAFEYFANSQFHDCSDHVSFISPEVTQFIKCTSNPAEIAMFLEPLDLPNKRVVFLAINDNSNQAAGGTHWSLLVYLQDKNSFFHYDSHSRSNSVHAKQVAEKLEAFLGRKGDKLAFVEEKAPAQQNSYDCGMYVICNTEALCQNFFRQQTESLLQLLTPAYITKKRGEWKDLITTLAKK
SENP7 inh: inhibitors of human SENP7 protease. AID 434973. Q9BQF6. inhibition, % at 5 µM. recombinant SENP7, Z-RLRGG-aminoluciferin luminescence, 40 min. 1.5% of 330,000 active;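 active = inhibition above about 50% at the single test dose, limit read from the data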
Target sequence (Q9BQF6 706-1050 limits assumed): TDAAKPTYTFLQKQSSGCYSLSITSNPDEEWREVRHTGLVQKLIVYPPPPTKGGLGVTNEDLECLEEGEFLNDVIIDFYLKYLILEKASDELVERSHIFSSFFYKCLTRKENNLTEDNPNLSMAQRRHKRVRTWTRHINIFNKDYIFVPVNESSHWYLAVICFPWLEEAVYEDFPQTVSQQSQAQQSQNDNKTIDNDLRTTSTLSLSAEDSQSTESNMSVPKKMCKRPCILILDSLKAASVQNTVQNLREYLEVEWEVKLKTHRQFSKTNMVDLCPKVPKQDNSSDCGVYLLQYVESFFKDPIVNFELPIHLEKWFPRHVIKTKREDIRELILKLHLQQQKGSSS
HSP90 inh: blocks HSP90-mediated luciferase refolding in reticulocyte lysate; Rabbit reticulocyte lysate, luciferase refolding luminescence, 3 h; inhibition, % at 5.6 µM; 0.91% of 290,000 active; AID 1789;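 active = inhibition above the screen-wide mean plus 3 SD, computed separately per campaign, cut at about 16% in these data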;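 note: inhibitors lower the luminescence because luciferase stays unfolded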
SENP8 block-2: SENP8 (human) protease inhibition | inhibition, % at 20 µM | 0.64% of 360,000 active | recombinant SENP8, Nedd8 substrate fluorescence; in the data active = inhibition mostly above about 40%, no sharp cut-off; inactive = mostly below about 27%
SENP6 block: SENP6 protease inhibition | 1.8% of 330,000 active | Recombinant SENP6 catalytic domain, aminoluciferin luminescence | inhibition, % at 10 µM | Q9GZR1 | AID 2599;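 active = inhibition above about 50% at the single tested dose, limit read from the data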
SENP8 conf: human SENP8 inhibition, confirmed | shares compounds with SENP7 inh | Recombinant SENP8, Z-RLRGG-aminoluciferin luminescence, 60 min | inhibition, % at 12.5 µM | 40% of 6,200 active | AID 488912;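 active = mean inhibition across replicates above about 50%, limit read from the data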
SENP6 conf: human SENP6 inhibition, confirmed | shares compounds with SENP7 inh | recombinant SENP6, Z-RLRGG-aminoluciferin luminescence | inhibition, % at 12.5 µM | 58% of 6,200 active | AID 488915
SENP7 conf: human SENP7 inhibition, confirmed; recombinant SENP7, Z-RLRGG-aminoluciferin luminescence, 40 min; AID 488917; shares compounds with SENP7 inh; 69% of 6,200 active; inhibition, % at 12.5 µM
Casp3 SENP sel: caspase-3 inhibition (SENP selectivity assay) | inhibition, % at 12.5 µM | shares compounds with SENP7 inh | 60% of 6,200 active | purified caspase-3, Z-DEVD-aminoluciferin luminescence, 60 min | AID 488918;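 active = mean inhibition above about 50%, limit read from the data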
Luc interf: luminescence interference (SENP counter-screen); 39% of 6,200 active; Pre-incubated SENP8/Z-RLRGG-aminoluciferin, luciferase luminescence interference; shares compounds with SENP7 inh; inhibition, % at 12.5 µM;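 active = mean inhibition above about 50% when retested at one dose, limit read from the data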
A number is an active result. Hits are enriched below; roughly 2.9% of the tested compounds scored in any of these assays.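 Rule for the calls, unless noted: active = mean inhibition above about 50% in the one-dose retest (limit read from the data); inactive = the rest.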

`CCCN(CCC)c1nc2ccccc2n2c(C)nnc12` gave SENP1 inh inactive, SENP8 block-1 inactive, SENP7 inh inactive, HSP90 inh inactive, SENP8 block-2 inactive and SENP6 block inactive.
COc1ccc(-n2nc3ccc(N)cc3n2)cc1Cl was read as SENP1 inh inactive, SENP8 block-1 88, SENP7 inh 59, HSP90 inh inactive, SENP8 block-2 inactive, SENP6 block 86, SENP8 conf inactive, SENP6 conf 81, SENP7 conf 95, Casp3 SENP sel 57 and Luc interf inactive.
`O=C(Nc1sc2c(c1C(=O)O)CCCC2)c1cccs1` gave SENP1 inh inactive, SENP8 block-1 85, SENP7 inh 56, HSP90 inh inactive, SENP8 block-2 inactive, SENP6 block 93, SENP8 conf inactive, SENP6 conf 90, SENP7 conf 98, Casp3 SENP sel 86 and Luc interf 90.
For O=[N+]([O-])c1ccc(-c2cnc3ccccc3n2)cc1 the results were SENP1 inh inactive, SENP8 block-1 inactive, SENP7 inh inactive, HSP90 inh inactive, SENP8 block-2 inactive and SENP6 block inactive.
O=C(COc1ccc(Cl)cc1Br)OCC(=O)c1ccc[nH]1 was read as SENP1 inh inactive, SENP8 block-1 inactive, SENP7 inh inactive, SENP8 block-2 inactive and SENP6 block inactive.
Screening N=C(SC1CC(=O)N(c2ccc(F)cc2)C1=O)N1N=C(c2ccccc2)CC1c1ccccc1 (stereo not given) returned SENP1 inh inactive, SENP8 block-1 inactive, SENP7 inh inactive, HSP90 inh inactive, SENP8 block-2 inactive and SENP6 block inactive.
For COc1nc(C)ccc1-c1noc(-c2ccccn2)n1 the results were SENP1 inh inactive, SENP8 block-1 inactive, SENP7 inh 53, HSP90 inh inactive, SENP8 block-2 inactive, SENP6 block inactive, SENP8 conf inactive, SENP6 conf 51, SENP7 conf 86, Casp3 SENP sel 83 and Luc interf inactive.
`Cc1nnc(N2C(=O)C(O)=C(C(=O)c3ccco3)C2c2ccc(F)cc2)s1` (stereo not given) gave SENP1 inh inactive, SENP8 block-1 inactive, SENP7 inh inactive, HSP90 inh inactive, SENP8 block-2 inactive and SENP6 block inactive.
Screening CCN(CC)C(=O)[C@H]1CC(CC(=O)NCCCOC)C(=O)N2CCc3c([nH]c4ccccc34)[C@]12C (stereo not given in full) returned SENP1 inh inactive, SENP8 block-1 inactive, SENP7 inh inactive, SENP8 block-2 inactive and SENP6 block inactive.
Screening c1cnc2ccc(-c3ccc4ncccc4c3)cc2c1 returned SENP1 inh inactive, SENP8 block-1 55, SENP7 inh inactive, HSP90 inh inactive, SENP8 block-2 inactive, SENP6 block 77, SENP8 conf 72, SENP6 conf 71, SENP7 conf 87, Casp3 SENP sel 65 and Luc interf 76.
Cc1ccc(/C=N/c2sc3c(c2C#N)CCCCC3)o1 was read as SENP1 inh inactive, SENP8 block-1 87, SENP7 inh inactive, HSP90 inh inactive, SENP8 block-2 inactive, SENP6 block 97, SENP8 conf 94, SENP6 conf 95, SENP7 conf 100, Casp3 SENP sel 69 and Luc interf 77.
For COc1ccc(-c2coc3cc(O)ccc3c2=O)cc1OC the results were SENP1 inh inactive, SENP8 block-1 inactive, SENP7 inh inactive, HSP90 inh inactive, SENP8 block-2 inactive and SENP6 block inactive.
For O=[N+]([O-])c1cc(Cl)ccc1-c1nc(-c2ccncc2)no1 the results were SENP1 inh inactive, SENP8 block-1 inactive, SENP7 inh inactive, HSP90 inh inactive, SENP8 block-2 inactive and SENP6 block inactive.
`O=C(O)c1ccc(COc2cccc(CO)c2)cc1` gave SENP1 inh inactive, SENP8 block-1 64, SENP7 inh 86, HSP90 inh inactive, SENP8 block-2 inactive, SENP6 block 74, SENP8 conf inactive, SENP6 conf 70, SENP7 conf 93, Casp3 SENP sel 93 and Luc interf 74.
`Nc1ncnn1Cc1ccccc1` gave SENP1 inh inactive and SENP8 block-2 inactive.
`CC1CCC2(CC1)NC(=O)N(CC(=O)Nc1cccc(C#N)c1)C2=O` (stereo not given) gave SENP1 inh inactive, SENP8 block-1 inactive, SENP7 inh inactive, SENP8 block-2 inactive and SENP6 block inactive.
For O=c1cc(-c2ccc(Br)cc2)[nH][nH]1 the results were SENP1 inh inactive, SENP8 block-1 inactive, SENP7 inh inactive, HSP90 inh inactive, SENP8 block-2 inactive and SENP6 block inactive.
For O=C(Nc1cccc([N+](=O)[O-])c1)c1ccc2ccccc2c1O the results were SENP1 inh inactive, SENP8 block-1 92, SENP7 inh 92, HSP90 inh inactive, SENP8 block-2 inactive, SENP6 block 90, SENP8 conf inactive, SENP6 conf inactive, SENP7 conf inactive, Casp3 SENP sel inactive and Luc interf inactive.
`COc1cc(SC)ccc1C(=O)Nc1ccon1` gave SENP1 inh inactive, SENP8 block-1 inactive, SENP7 inh inactive, HSP90 inh inactive, SENP8 block-2 inactive and SENP6 block inactive.
COc1cccc(/C=N/NC(=O)c2ccoc2C)c1O was read as SENP1 inh inactive, SENP8 block-1 87, SENP7 inh 95, HSP90 inh inactive, SENP8 block-2 inactive, SENP6 block 92, SENP8 conf 93, SENP6 conf 93, SENP7 conf 100, Casp3 SENP sel 97 and Luc interf inactive.
Screening Nc1c(-c2ccccc2)cnn1-c1ccccc1 returned SENP1 inh inactive, SENP8 block-1 70, SENP7 inh 83, HSP90 inh inactive, SENP8 block-2 inactive, SENP6 block 79, SENP8 conf 75, SENP6 conf 72, SENP7 conf 94, Casp3 SENP sel 88 and Luc interf 78.
For O=C(Nc1ccccc1)C(=O)Nc1cccnc1 the results were SENP1 inh inactive, SENP8 block-1 68.8, SENP7 inh 85.8, HSP90 inh 16.3, SENP8 block-2 inactive, SENP6 block 76.4, SENP8 conf inactive, SENP6 conf inactive, SENP7 conf 67.4, Casp3 SENP sel 73.3 and Luc interf inactive.
